Laboratory results reported in ChEMBL document CHEMBL1806433, “Cytotoxicity of aporphines in human colon cancer cell lines HCT-116 and Caco-2: an SAR study” (Bioorg Med Chem Lett, 2011).

Experiments:
HCT-116 [1] = assay: Cytotoxicity against human HCT116 cells after 72 hrs by MTS assay; type: functional, cell-based; settings: HCT-116, 72 h
Method in brief: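 HCT-116 kept in McCoy's 5a with 10% FBS, 1% nonessential amino acids, 2% HEPES and 1% antibiotic at 37 °C, 5% CO2. Seeded at 5000-3,000 cells/well 24 or 48 h before treatment. Serial dilutions in DMSO (<0.5% in medium) applied for 72 h. MTS/phenazine methosulfate added for 3 h, OD490 read versus 0.5% DMSO controls. IC50 given as mean ± S.D. of three experiments.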

Caco-2 [2] = assay: Cytotoxicity against human Caco2 cells after 72 hrs by MTS assay; type: functional, cell-based; settings: Caco-2, 72 h
Method in brief: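 Caco-2 grown in EMEM with 10% FBS, 1% nonessential amino acids, 1% L-glutamine and 1% antibiotic at 37 °C, 5% CO2. Cells plated at 5000-3,000/well 24 or 48 h before dosing. Serially diluted samples in DMSO (<0.5% in medium) for 72 h. Then MTS plus phenazine methosulfate for 3 h at 37 °C, OD490 read against 0.5% DMSO controls. IC50 reported as mean ± S.D. of three experiments.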

[3] = Cytotoxicity against human CCD-18Co cells after 72 hrs by MTS assay; type: cell-based
Method in brief: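 72 h exposure to serially diluted samples in DMSO (<0.5% in medium), with 0.5% DMSO controls in parallel. MTS reagent with phenazine methosulfate then added for 3 h at 37 °C. Absorbance at 490 nm gives cell number relative to controls. IC50 is the concentration giving 50% growth inhibition, reported as mean ± S.D. of three separate experiments.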

HCT-116 [4] = assay: Ratio of etoposide IC50 to compound IC50 for human HCT116 cells; type: functional
Caco-2 [5] = assay: Ratio of etoposide IC50 to compound IC50 for human Caco2 cells; type: functional

SMILES | IC50 (HCT-116 [1]) [µM] | IC50 (Caco-2 [2]) [µM] | IC50 [3] [µM] | Ratio IC50 (HCT-116 [4]) | Ratio IC50 (Caco-2 [5])
COc1cc2c(cc1OC)[C@H](Cc1ccc3c(c1)OCO3)N(C)CC2 | 191 | 191 | – | – | –
COc1cc([C@@H]2c3cc4c(cc3[C@@H](O[C@@H]3O[C@@H]5CO[C@@H](C)O[C@H]5[C@H](O)[C@H]3O)[C@H]3COC(=O)[C@H]23)OCO4)cc(OC)c1O [ETOPOSIDE] | 25.5 | 18.6 | 44.4 | – | –
COc1cc2c3c(c1OC)-c1cc4c(cc1C[C@@H]3N(S(C)(=O)=O)CC2)OCO4 | 196 | 196 | – | – | –
CCC(CC)COc1c(OC)cc2c3c1-c1cc4c(cc1C[C@@H]3N(C)CC2)OCO4 | 26.6 | 22.8 | 50.7 | – | –
CCOC(=O)N1CCc2cc(OC)c(OCC)c3c2[C@@H]1Cc1cc2c(cc1-3)OCO2 | 73.3 | 73.5 | 134 | – | –
COc1cc2c3c(c1OC(=O)c1ccccc1)-c1cc4c(cc1C[C@@H]3N(C)CC2)OCO4 | 25.2 | 25.9 | 45.1 | – | –
COc1cc2c3c(c1O)-c1cc4c(cc1C[C@@H]3N(C)CC2)OCO4 [DOMESTICINE] | 73.3 | 73.5 | 134 | 3 | 4
COc1cc2c(c(-c3ccc4c(c3)OCO4)c1OC)[C@H](C)N(C)CC2 | 195 | 190 | – | – | –
CCCCCOc1c(OC)cc2c3c1-c1cc4c(cc1C[C@@H]3N(C)CC2)OCO4 | 46.3 | 35.3 | 73.4 | – | –
COc1cc2c3c(c1OC)-c1cc4c(cc1C[C@@H]3N(C(C)=O)CC2)OCO4 | 186 | 160 | 188 | – | –
CCOC(=O)N1CCc2cc(OC)c(OC)c3c2[C@@H]1Cc1cc2c(cc1-3)OCO2 | 81.4 | 83.2 | 112 | – | –
CCOC(=O)N1CCc2cc(OC)c(O)c3c2[C@@H]1Cc1cc2c(cc1-3)OCO2 | 72.7 | 71.7 | 128 | – | –
CCOC(=O)N1CCc2cc(OC)c(OCc3ccccc3)c3c2[C@@H]1Cc1cc2c(cc1-3)OCO2 | 93.3 | 99.8 | 110 | – | –
COc1cc2c3c(c1OC)-c1cc4c(cc1CC3N(C)CC2)OCO4 (centres undefined) [NANTENINE] | 38.3 | 36.2 | 56.5 | – | –
COc1c(Br)c2c3c(c1OC)-c1cc4c(cc1C[C@@H]3N(C)CC2)OCO4 | 100 | 101 | 181 | – | –
